The text below walks through data of ChEMBL document CHEMBL4402562, “Discovery of Novel Peptidomimetic Boronate ClpP Inhibitors with Noncanonical Enzyme Mechanism as Potent Virulence Blockers in Vitro and in Vivo” (J Med Chem, 2020).

Active and inactive are the calls of the source. The calls are words filed in the database; no cut-off is given here.

Data set [1] concerns the target T1, ATP-dependent Clp protease proteolytic subunit (Staphylococcus aureus (strain NCTC 8325), UniProt Q2G036).
T1 sequence (Q2G036 whole entry): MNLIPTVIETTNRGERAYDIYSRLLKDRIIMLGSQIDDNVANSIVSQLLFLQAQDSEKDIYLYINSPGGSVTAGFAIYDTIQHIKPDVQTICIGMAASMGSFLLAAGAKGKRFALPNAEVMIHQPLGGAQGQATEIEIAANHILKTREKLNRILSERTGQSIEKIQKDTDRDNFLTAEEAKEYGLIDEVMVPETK
Kind of data set: (§1) Inhibition of N-terminal His6-sumo-tagged full length Staphylococcus aureus ClpP expressed in Escherichia coli […] pre-incubated for 10 mins before Suc-LY-AMC addition and measured after 1 hr by fluorescence based assay. Put shortly: (§2)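 SaClpP (1 μM monomer) in 100 mM Hepes pH 7.0, 100 mM NaCl. Preincubated 10 min at RT with inhibitor, two-fold dilutions over 8 steps from 100 μM. Suc-LY-AMC at 200 μM, 380/440 nm recorded for 1 h at 37 °C, slopes normalized to DMSO. For kinact/Ki, inhibitor premixed with substrate and reaction started by enzyme, fitted by least squares. Thrice, triplicate wells.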

Data set [2] deals with T2, ATP-dependent Clp protease proteolytic subunit (Staphylococcus aureus (strain NCTC 8325)) (UniProt Q2G036).
T2 sequence (whole entry): T1 sequence (Q2G036 whole entry)
Described as §1. Summed up: as §2

Data set [3] is described as follows: Cytotoxicity in human HepG2 cells assessed as reduction in cell viability incubated for 24 hrs by MTT assay. In kind it is cell-based. Summed up: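 MTT assay. HeLa (3×10^3 cells) or HepG2 (4×10^3 cells) seeded in DMEM and grown 24 h, then given compound for a further 24 h. Absorbance read at 570 nm against DMSO wells. GI50 from dose-response fit; three experiments, triplicate wells.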

In data set [4] the test system is Staphylococcus aureus. In words: Inhibition of virulence-related genes expression in methicillin-resistant Staphylococcus aureus ATCC 33591 assessed as reduction in lukS expression at 4 to 16 uM by qPCR analysis relative to control. Format: functional, organism-based. Summed up: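 Total RNA from 2×10⁸ CFU treated MRSA by liquid-nitrogen freeze-thaw and TRIzol; qPCR relative to gyrB endogenous control; three experiments, triplicate wells.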

Data set [5] has as its target T2, ATP-dependent Clp protease proteolytic subunit (Staphylococcus aureus (strain NCTC 8325)). Kind of data set: Induction of thermal stabilization of ClpP in methicillin-resistant Staphylococcus aureus ATCC 33591 assessed as protein stability up to 83 degC pre-incubated for 2 hrs by CETSA method. Put shortly: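 MRSA grown at 37 °C in TSB with DMSO or 100 µM compound 2 h; cells in TE buffer (~4×10⁹ CFU/mL), lysostaphin 37 °C 30 min; supernatant heated 5 min at set temperatures, 3 min RT, ice, spun 20,000 g 20 min; soluble ClpP by western blot with polyclonal anti-ClpP.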

A short description of data set [6]: Toxicity in BALB/c mouse model of skin abscess infected with methicillin-resistant Staphylococcus aureus ATCC 33591 assessed as effect on uric acid levels at 1.5 to 3 mg/kg injected into shaved area of skin once daily for 4 days. Format: organism-based. Conditions: in vivo, other, 96 h. Put shortly:
(§3)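 Infected BALB/c mice (n=5/group) dosed 1.5 or 3 mg/kg into the infected skin once daily for 4 days; blood collected on day 4 and day 14, centrifuged 3,500 rpm 15 min, serum biochemistry analysed.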

The target of data set [7] is T1, ATP-dependent Clp protease proteolytic subunit. Kind of data set: Inhibition of ClpP in methicillin-resistant Staphylococcus aureus ATCC 33591 assessed as reduction in bacteria-induced hemolysis of sheep erythrocytes by measuring hemoglobin release incubated for 15 mins.
Data set [8] in a line: Inhibition of Pseudomonas aeruginosa ClpP1 expressed in Escherichia coli […] pre-incubated for 10 mins before Suc-LY- AMC addition and measured after 1 hr by fluorescence based assay relative to control. Put shortly: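 PaClpP1 (0.5 μM monomer) in 25 mM Tris-Cl pH 7.5, 150 mM NaCl. Preincubated 10 min at RT with inhibitor, two-fold dilutions over 8 steps from 50 μM. Then 50 μM Suc-LY-AMC, 380/440 nm for 1 h at 37 °C, slopes normalized to DMSO. Thrice, triplicate wells.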

Data set [9] is described as follows: Toxicity in BALB/c mouse model of skin abscess infected with methicillin-resistant Staphylococcus aureus ATCC 33591 assessed as increase in direct bilirubin levels at 1.5 to 3 mg/kg injected into shaved area of skin once daily for 4 days measured on day 14. Format: organism-based. Conditions: in vivo, other, 96 h. Summed up: as §3
For data set [10], the system named is Staphylococcus aureus. Kind of data set: Antivirulence activity against methicillin-resistant Staphylococcus aureus ATCC 33591 infected in BALB/c mouse model of skin abscess assessed as reduction in skin inflammation at 1.5 to 3 mg/kg injected into shaved area of skin once daily for 4 days measured after 12 hrs post last dose by hematoxylin and eosin staining based optical microscopy. In kind it is functional, organism-based. Summed up: (§4)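 Same MRSA ATCC 33591 skin-abscess model in female BALB/c mice (n=5/group), 40 µL compound at 1.5 or 3 mg/kg injected into the infected shaved skin once daily for 4 days. On day 4 infected skin and heart, liver, spleen, lung, kidney fixed in 4% paraformaldehyde, embedded, sectioned, H&E stained and examined by microscopy; PBS-treated uninfected and vehicle controls.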

A short description of data set [11]: Toxicity in BALB/c mouse model of skin abscess infected with methicillin-resistant Staphylococcus aureus ATCC 33591 assessed as effect on blood urea nitrogen levels at 1.5 to 3 mg/kg injected into shaved area of skin once daily for 4 days. Format: organism-based. The settings on record: in vivo, other, 96 h. Put shortly: as §3
Data set [12] in a line: Toxicity in BALB/c mouse model of skin abscess infected with methicillin-resistant Staphylococcus aureus ATCC 33591 assessed as effect on total protein levels at 1.5 to 3 mg/kg injected into shaved area of skin once daily for 4 days. In kind it is organism-based. The settings on record: in vivo, other, 96 h. Put shortly: as §3
The target in data set [13] is T2, ATP-dependent Clp protease proteolytic subunit (Staphylococcus aureus (strain NCTC 8325)). Kind of data set: Inhibition of N-terminal His6-sumo-tagged full length Staphylococcus aureus ClpP expressed in Escherichia coli […] (DE3) assessed as Kinact/Ki ratio […] and measured after 1 hr by fluorescence based assay.
The nature of data set [14]: Toxicity in BALB/c mouse model of skin abscess infected with methicillin-resistant Staphylococcus aureus ATCC 33591 assessed as effect on creatinine levels at 1.5 to 3 mg/kg injected into shaved area of skin once daily for 4 days. Format: organism-based. The settings on record: in vivo, other, 96 h. Summed up:
as §3

Data set [15] relates to Staphylococcus aureus. In words: Antivirulence activity against methicillin-resistant Staphylococcus aureus ATCC 33591 infected in BALB/c mouse model of skin abscess assessed as reduction in kidney histopathological changes at 1.5 to 3 mg/kg injected into shaved area of skin once daily for 4 days measured after 12 hrs post last dose by hematoxylin and eosin staining based optical microscopy. In kind it is functional, organism-based. Summed up:
as §4

Data set [16] has as its system Staphylococcus aureus. In words: Antivirulence activity against methicillin-resistant Staphylococcus aureus ATCC 33591 infected in BALB/c mouse model of skin abscess assessed as effect on bacterial recovery levels at 1.5 to 3 mg/kg injected into shaved area of skin once daily for 4 days measured after 12 hrs post last dose. Format: functional, organism-based. Put shortly: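 Female BALB/c mice, 6-8 weeks, n=5 per group, backs shaved and depilated 1 day before; 50 µL subcutaneous 1.7 × 10⁹ CFU/mL MRSA ATCC 33591. From 6 h post-infection, 40 µL vehicle, vancomycin 3 mg/kg, or compound 1.5 or 3 mg/kg injected at infection site once daily for 4 days; weight recorded daily. Skin homogenised in saline 12 h after last dose, plated on LB agar 37 °C ≥16 h; log10 CFU/abscess; t-test.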

`CC(C)C[C@H](NC(=O)[C@H](Cc1c[nH]c2ccccc12)NC(=O)c1cc(Cl)ccc1Cl)B(O)O`: the IC50 in data set [1] is 900 nM; in data set [8], 3000 to 25000 nM. Besides, the inhibition result in data set [2] was “Dose-dependent effect”. In addition, the GI50 at 24 h in data set [3] stood at 83400 nM. Moreover, the inhibition entry in [4] was “Active”. Moreover, the result in data set [5], in data set [10], in data set [15] and in data set [16] was Active. The Activity result in data set [6], in [9], in [11], in [12] and in data set [14] was “Non-Toxic” throughout. The EC50 in data set [7] is 1400 nM. Also, the Ratio in data set [13] amounted to 16.7 ×10² /s.M.
